How the values were obtained:
CD209 antigen [1] = target: T1, CD209 antigen (Homo sapiens, UniProt Q9NNX6); assay: Displacement of biotinylated HIV1 gp120 from DC-SIGN receptor carbohydrate recognition domain (unknown origin) after 2 hrs by solid-phase competitive displacement assay
T1 sequence (Q9NNX6 whole entry): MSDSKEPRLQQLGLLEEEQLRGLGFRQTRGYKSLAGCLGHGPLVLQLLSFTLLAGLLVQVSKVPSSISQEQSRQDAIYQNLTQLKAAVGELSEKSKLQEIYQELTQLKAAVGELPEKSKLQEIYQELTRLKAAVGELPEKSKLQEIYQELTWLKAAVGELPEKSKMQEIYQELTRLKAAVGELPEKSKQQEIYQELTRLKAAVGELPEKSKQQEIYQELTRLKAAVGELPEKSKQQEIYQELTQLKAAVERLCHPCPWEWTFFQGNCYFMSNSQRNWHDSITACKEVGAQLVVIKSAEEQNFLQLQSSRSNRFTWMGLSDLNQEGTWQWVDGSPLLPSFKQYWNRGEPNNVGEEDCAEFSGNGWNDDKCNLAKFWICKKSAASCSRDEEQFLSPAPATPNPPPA

CD209 antigen [2] = target: T1, CD209 antigen; assay: Antagonist activity at DC-SIGN receptor (unknown origin) assessed as inhibition of mannosylated BSA binding by SPR assay
[3] = Cytotoxicity against human DC at 50 uM after 24 hrs by propidium iodide staining-based flow cytometry
Outline: (§1)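 Immature DCs, seeded after 5 days of culture at 0.5 × 10⁶ cells/ml, were treated with compounds at 50, 100 and 250 for 24 h. Cells were then harvested, stained with propidium iodide for 15 min and analysed by flow cytometry. The percentage of PI-positive cells was taken as the percentage of dead cells.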

[4] = Cytotoxicity against human DC at 250 uM after 24 hrs by propidium iodide staining-based flow cytometry
[5] = Cytotoxicity against human DC at 250 uM after 24 hrs by propidium iodide staining-based flow cytometry; outline: as §1
[6] = Cytotoxicity against human DC at 100 uM after 24 hrs by propidium iodide staining-based flow cytometry; outline: as §1
CD209 antigen [7] = target: T1, CD209 antigen; assay: Displacement of [125I]-Man30-BSA from DC-SIGN receptor carbohydrate recognition domain (unknown origin) after 2 hrs by gamma-counting analysis

Row | SMILES | IC50 (CD209 antigen [1]) [µM] | Activity [3] | Activity [4] | Activity [5] | further results
1 | COC(=O)[C@H]1C[C@H](OCCN=[N+]=[N-])[C@@H](O[C@H]2O[C@H](CO)[C@@H](O)[C@H](O)[C@@H]2O)C[C@@H]1C(=O)OC | 2760 | – | – | – | IC50 (CD209 antigen [2]): 1020 µM
2 | [N-]=[N+]=NCCO[C@H]1C[C@H](C(=O)NCc2ccc(CO)cc2)[C@@H](C(=O)NCc2ccc(CO)cc2)C[C@@H]1O[C@H]1O[C@H](CO)[C@@H](O)[C@H](O)[C@@H]1O | 420 | – | – | – | IC50 (CD209 antigen [2]): 325 µM
3 | N#Cc1ccc(C(=O)NCC(CNC(=O)c2ccc(C#N)cc2)O[C@H]2O[C@H](CO)[C@@H](O)[C@H](O)[C@@H]2O)cc1 | – | Non-toxic | – | – | –
4 | O=C(NCC(CNC(=O)c1ccc2ccccc2c1)O[C@H]1O[C@H](CO)[C@@H](O)[C@H](O)[C@@H]1O)c1ccc2ccccc2c1 | – | Non-toxic | Toxic | Toxic | –
5 | OC[C@H]1O[C@H](OC(COc2cccc3ccccc23)COc2cccc3ccccc23)[C@@H](O)[C@@H](O)[C@@H]1O | – | Non-toxic | Toxic | Toxic | Activity [6]: Toxic
6 | COc1ccc2ccc(OCC(COc3ccc4ccc(OC)cc4c3)O[C@H]3O[C@H](CO)[C@@H](O)[C@H](O)[C@@H]3O)cc2c1 | – | Non-toxic | Toxic | Toxic | Activity [6]: Toxic
7 | COc1ccc(OCC(CO[C@H]2O[C@H](CO)[C@@H](O)[C@H](O)[C@@H]2O)Oc2ccc(OC)cc2)cc1 (mixture of isomers) | – | Non-toxic | – | – | –
8 | OC[C@H]1O[C@H](OCC(COc2ccc3ccccc3c2)Oc2ccc3ccccc3c2)[C@@H](O)[C@@H](O)[C@@H]1O (mixture of isomers) | – | Non-toxic | Toxic | Toxic | –
9 | OC[C@H]1OC(O)[C@@H](O)[C@@H](O)[C@@H]1O (stereo partly drawn) [D-MANNOSE] | – | – | – | – | Ki (CD209 antigen [7]): 13100 µM
10 | C[C@H](O)[C@@H](O)[C@@H](O)[C@H](O)C=O [L-FUCOSE] | 2950 | – | – | – | Ki (CD209 antigen [7]): 6700 µM
